Consider 22 molecules from PMC7744356 (European journal of medicinal chemistry, 2020).

Common to all, as to type: cell-based
For assay [1], the target named is T1, N1303K-CFTR (Homo sapiens, UniProt P13569, N1303K). As to the kind of experiment: Co-potentiator activity in N1303K-CFTR expressing FRT cell model. Particulars: for co-potentiator activity (in words) / VMAX: N1303K-CFTR expressing FRT cells; for VMAX: 20 = 100%; for fold more potent than 20: EC50 relative to 20. The gist of the method:
(§1)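 FRT cells stably expressing N1303K-CFTR, grown on permeable supports and corrected with 3 μM VX-661 for 18–24 h. Short-circuit current was recorded at 37 °C in HCO3-buffered solutions with a chloride gradient and the basolateral membrane permeabilized with 250 μg/ml amphotericin B. Additions: 20 μM forskolin, 5 μM VX-770, rising test compound concentrations, then 10 μM CFTRinh-172. EC50 and maximal response come from concentration-dependence data (n=3, mean ± S.E.M.), with potency relative to a reference co-potentiator.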

Assay [2] has as its target T1, N1303K-CFTR. As to the kind of experiment: Short-circuit current in FRT cells expressing N1303K-CFTR. The note with it: N1303K-CFTR EC50. The gist of the method: as §1
A further assay deals with R347P-CFTR (Homo sapiens, UniProt P13569, R347P). As to the kind of experiment: Short-circuit current in FRT cells expressing R347P-CFTR. The note with it: 20 μM 2i after 20 μM forskolin and 5 μM VX-770. In outline:
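Permeabilized FRT monolayers stably expressing R347P-CFTR were pre-corrected with 3 μM VX-661 for 18–24 h. Short-circuit current was measured at 37 °C in HCO3-buffered solutions under a chloride gradient, with the basolateral membrane opened using 250 μg/ml amphotericin B. Sequential additions: 20 μM forskolin, 5 μM VX-770, 20 μM test compound, then 10 μM CFTRinh-172.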

Assay [3] addresses T1, N1303K-CFTR. As to the kind of experiment: Short-circuit current in gene-edited 16HBE14o- cells expressing N1303K-CFTR. The gist of the method:
(§2)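 Gene-edited 16HBE14o- human bronchial epithelial cells carrying endogenous N1303K or I1234del CFTR were grown on permeable supports. The I1234del cells were corrected with 18 μM VX-661 plus 3 μM VX-445 for 18–24 h. Short-circuit current was measured at 37 °C in Hepes-buffered solutions with a chloride gradient. Additions: 20 μM forskolin, 5 μM VX-770, 10 μM test compound, then 10 μM CFTRinh-172. The CFTRinh-172-inhibitable ΔIsc is compared with the VX-770-alone response (mean ± S.E.M., n=3, unpaired t-test).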

For the next assay, the target named is I1234del-CFTR (Homo sapiens, UniProt P13569, DEL1234-1239). As to the kind of experiment: Short-circuit current in gene-edited 16HBE14o- cells expressing I1234del-CFTR. Particulars: 10 μM 2i. The gist of the method:
as §2

Entries after “also recorded” stand apart in the source; their conditions may differ.

Consider `COc1ccc2[nH]c3c(c2c1)CCNC31CCN(Cc2c(F)c(F)c(F)c(F)c2F)CC1` [2e, 6’-Methoxy-1-((perfluorophenyl)methyl)-2’,3’,4’,9’-tetrahydrospiro[piperidine-4,1’-pyrido[3,4-b]indole]], for which the “co-potentiator activity (in words)” value on N1303K-CFTR [1] is “active”.
`COc1ccc2[nH]c3c(c2c1)CCNC31CCN(Cc2cc(Cl)ccc2[N+](=O)[O-])CC1` [1c, 1-(5-Chloro-2-nitrobenzyl)-6’-methoxy-2’,3’,4’,9’-tetrahydrospiro[piperidine-4,1’-pyrido[3,4-b]indole]]: at N1303K-CFTR [1], the VMAX result is “improved Vmax”.
Turning to `COc1ccc2[nH]c3c(c2c1)CCNC31CCN(Cc2cc(F)cc(Cl)c2)CC1` [1e, 1-(3-Chloro-5-fluorobenzyl)-6’-methoxy-2’,3’,4’,9’-tetrahydrospiro[piperidine-4,1’-pyrido[3,4-b]indole]], the “co-potentiator activity (in words)” value on N1303K-CFTR [1] is “decreased activity”.
As to `Fc1ccc(CN2CCC3(CC2)NCCc2c3[nH]c3ccc(Cl)cc23)c(F)c1` [5c, 6’-Chloro-1-(2,4-difluorobenzyl)-2’,3’,4’,9’-tetrahydrospiro[piperidine-4,1’-pyrido[3,4-b]indole]], at N1303K-CFTR [1], the “fold more potent than 20” value was “approximately 4 fold” and the “co-potentiator activity (in words)” value is listed as “tolerated”.
As for `COc1ccc2c3c([nH]c2c1)C1(CCN(Cc2ccc(F)cc2F)CC1)NCC3` [5d, 1-(2,4-Difluorobenzyl)-7’-methoxy-2’,3’,4’,9’-tetrahydrospiro[piperidine-4,1’-pyrido[3,4-b]indole]], at N1303K-CFTR [1], the “fold more potent than 20” value is “approximately 4 fold” and the “co-potentiator activity (in words)” value is recorded as “decreased activity”.
On to `COc1ccc2[nH]c3c(c2c1)CCNC31CCN(Cc2ccco2)CC1` [3e, 1-(Furan-2-ylmethyl)-6’-methoxy-2’,3’,4’,9’-tetrahydrospiro[piperidine-4,1’-pyrido[3,4-b]indole]], for which the “co-potentiator activity (in words)” value on N1303K-CFTR [1] is “active, but less potent”.
As to `COc1ccc2[nH]c3c(c2c1)CCNC31CCN(Cc2ccc(F)c(Cl)c2F)CC1` [1j, 1-(3-Chloro-2,4-difluorobenzyl)-6’-methoxy-2’,3’,4’,9’-tetrahydrospiro[piperidine-4,1’-pyrido[3,4-b]indole]], the VMAX result on N1303K-CFTR [1] is “improved Vmax”.
For `COc1ccc2[nH]c3c(c2c1)CCNC31CCCN(Cc2ccc(F)cc2F)CC1` (stereo not drawn) [4a, 1-(2,4-Difluorobenzyl)-6’-methoxy-2’,3’,4’,9’-tetrahydrospiro[azepane-4,1’-pyrido[3,4-b]indole]], on N1303K-CFTR [1], the “co-potentiator activity (in words)” value is “inactive”.
Regarding `COc1ccc2c(c1)c1c(n2C)C2(CCN(Cc3ccc(F)cc3F)CC2)NCC1` [5e, 1-(2,4-Difluorobenzyl)-6’-methoxy-9’-methyl-2’,3’,4’,9’-tetrahydrospiro[piperidine-4,1’-pyrido[3,4-b]indole]], the “co-potentiator activity (in words)” value on N1303K-CFTR [1] is “inactive; also recorded: inactivity”.
On the same count and under the same terms, with `COc1ccc2[nH]c3c(c2c1)CCNC31CCN(CCCc2ccccc2)CC1` [3d, 6’-Methoxy-1-(3-phenylpropyl)-2’,3’,4’,9’-tetrahydrospiro[piperidine-4,1’-pyrido[3,4-b]indole]] the entry was “greatly reduced activity; also recorded: inactive”; with `COc1ccc2[nH]c3c(c2c1)CCNC31CCNCC1` [3a, 6’-Methoxy-2’,3’,4’,9’-tetrahydrospiro[piperidine-4,1’-pyrido[3,4-b]indole]], “inactive”; with `COc1ccc2[nH]c3c(c2c1)CCN[C@@]31CCN2Cc3ccccc3C[C@H]2C1` (racemic) [6b, (+/−)-(2R,11aS)-6’-methoxy-1,2’,3,3’,4,4’,6,9’,11,11a-decahydrospiro[pyrido[1,2-b]isoquinoline-2,1’-pyrido[3,4-b]indole]], “inactive”.
Take `COc1ccc2[nH]c3c(c2c1)CCNC31CCN(Cc2ccc(F)cc2F)C1` (stereo not drawn) [4b, 1’-(2,4-Difluorobenzyl)-6-methoxy-2,3,4,9-tetrahydrospiro[pyrido[3,4-b]indole-1,3’-pyrrolidine]]: the “co-potentiator activity (in words)” value on N1303K-CFTR [1] was “inactive; also recorded: abolished activity”.
On the same count and under the same terms, with `COc1ccc2[nH]c3c(c2c1)CCNC31CCN(Cc2cc(F)cc(F)c2)CC1` [2c, 1-(3,5-Difluorobenzyl)-6’-methoxy-2’,3’,4’,9’-tetrahydrospiro[piperidine-4,1’-pyrido[3,4-b]indole]] the entry was “active”; with `COc1ccc2[nH]c3c(c2c1)CCNC31CCN(Cc2cccnc2)CC1` [3g, 6’-Methoxy-1-(pyridin-3-ylmethyl)-2’,3’,4’,9’-tetrahydrospiro[piperidine-4,1’-pyrido[3,4-b]indole]], “active, but less potent”; with `COc1ccc2[nH]c3c(c2c1)CCNC31CCN(Cc2ccc(F)cc2F)CC1` [2a, 1-(2,4-Difluorobenzyl)-6’-methoxy-2’,3’,4’,9’-tetrahydrospiro[piperidine-4,1’-pyrido[3,4-b]indole]], “active”.
On to `COc1ccc2[nH]c3c(c2c1)CCNC31CCCN(Cc2ccc(F)cc2F)C1` (stereo not drawn) [4c, 1-(2,4-Difluorobenzyl)-6’-methoxy-2’,3’,4’,9’-tetrahydrospiro[piperidine-3,1’-pyrido[3,4-b]indole]], for which the “co-potentiator activity (in words)” value on N1303K-CFTR [1] is “inactive; also recorded: abolished activity”.
`COc1ccc2[nH]c3c(c2c1)CCNC31CCN(Cc2ccccn2)CC1` [3f, 6’-Methoxy-1-(pyridin-2-ylmethyl)-2’,3’,4’,9’-tetrahydrospiro[piperidine-4,1’-pyrido[3,4-b]indole]]: the Emax on N1303K-CFTR [1] (FRT, read-out: VMAX) amounted to 107%. The “co-potentiator activity (in words)” value on N1303K-CFTR [1] was “active, but less potent”.
On to `COc1ccc2[nH]c3c(c2c1)CCNC31CCN(CCc2ccccc2)CC1` [3c, 6’-Methoxy-1-phenethyl-2’,3’,4’,9’-tetrahydrospiro[piperidine-4,1’-pyrido[3,4-b]indole]], for which the “co-potentiator activity (in words)” value on N1303K-CFTR [1] is “greatly reduced activity; also recorded: inactive”.
On the same count and under the same terms, with `COc1ccc2[nH]cc(CCNC3CCN(Cc4ccccc4)CC3)c2c1` [4d, 1-Benzyl-N-(2-(5-methoxy-1H-indol-3-yl)ethyl)piperidin-4-amine] the entry was “abolished activity”.
Consider `COc1ccc2[nH]c3c(c2c1)CCNC31CCN(Cc2cc(F)c(F)cc2F)CC1` [2i, 6’-Methoxy-1-(2,4,5-trifluorobenzyl)-2’,3’,4’,9’-tetrahydrospiro[piperidine-4,1’-pyrido[3,4-b]indole]], for which the “co-potentiator activity (in words)” value on N1303K-CFTR [1] was “most potent”. Also, the “fold improvement in potency over the original compound (20)” value at N1303K-CFTR [2] is on record as ~ 17 fold. Further, the “activation of R347P-CFTR (in words)” value at R347P-CFTR is “not activated”. Also, the figures for the “fold greater response than VX-770 alone” value at N1303K-CFTR [3] (10 μM 2i) and on I1234del-CFTR were “approximately 6 fold” and around 2 fold, respectively. Further, the “CFTRinh-172-inhibitable short-circuit current response” value on N1303K-CFTR [3] (10 μM 2i after 20 μM forskolin and 5 μM VX-770, mean ± S.E.M., n=3) worked out at 16.1 ± 0.4 μA/cm^2.
With `COc1ccc2[nH]c3c(c2c1)CCNC31CCN(Cc2ccc(Cl)cc2Cl)CC1` [1d, 1-(2,4-Dichlorobenzyl)-6’-methoxy-2’,3’,4’,9’-tetrahydrospiro[piperidine-4,1’-pyrido[3,4-b]indole]], the “co-potentiator activity (in words)” value at N1303K-CFTR [1] is “decreased activity”.
